ChEMBL document CHEMBL5257122, “Structure-Activity relationships of replacements for the triazolopyridazine of Anti-Cryptosporidium lead SLU-2633” (Bioorg Med Chem, 2023)
Blank lines part the entries; values can stand above or below the compound they belong to.

Experiments:
[1] = Dissociation constant, pKa of compound; assay type: physicochemical
Outline: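 Basic pKa calculated in silico (CDD Vault, method of Lu et al.), not measured.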

HCT-8 = experiment: Cytotoxicity against human HCT-8 cells assessed as reduction in cell growth; assay type: functional
[2] = Lipophilicity, logP of the compound; assay type: physicochemical; settings: octanol/water
Outline: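 LogP calculated in silico (CDD Vault, method of Gedeck et al.) as an estimate of lipophilicity.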

Cryptosporidium parvum [3] = experiment: Antiparasitic activity against Cryptosporidium parvum infected in human HCT-8 cells assessed as parasitic growth inhibition measured for 48 hrs by fluorescence microscopic analysis; assay type: functional, organism-based; settings: HCT-8, 48 h
Outline: (§1)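 C. parvum Iowa isolate oocysts excysted (10 mM HCl, 10 min, 37 °C; then 2 mM sodium taurocholate in PBS, 10 min, 16 °C) and used to infect near-confluent HCT-8 monolayers. Compound added after 3 h, then 45 h more at 37 °C, 5% CO₂. Fixed, stained with fluorescein-Vicia villosa lectin (vacuoles) and Hoechst (nuclei), imaged and counted automatically. 9-point dose-response, ≥2 experiments, n=8 per dose.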

[4] = molecular target: T1, Voltage-gated inwardly rectifying potassium channel KCNH2 (Homo sapiens, UniProt Q12809); experiment: Inhibition of hERG in CHO cells at 1 uM by automated patch clamp method relative to control; assay type: toxicity, cell-based
Outline: (§2)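 hERG expressed in CHO cells, automated patch-clamp electrophysiology. Tail current inhibition measured at 1, 10 and 30 μM, each in duplicate, and reported as the average % inhibition.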

[5] = molecular target: T1, Voltage-gated inwardly rectifying potassium channel KCNH2; experiment: Inhibition of hERG in CHO cells at 10 uM by automated patch clamp method relative to control; assay type: toxicity, cell-based; outline: as §2
[6] = molecular target: T1, Voltage-gated inwardly rectifying potassium channel KCNH2; experiment: Inhibition of hERG in CHO cells at 30 uM by automated patch clamp method relative to control; assay type: toxicity, cell-based; outline: as §2
[7] = molecular target: T1, Voltage-gated inwardly rectifying potassium channel KCNH2; experiment: Displacement of [3H]-dofetilide from human ERG at 10 uM relative to control; assay type: toxicity
Outline: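 Radioligand binding against human hERG potassium channel: % inhibition of [³H]-dofetilide binding by test compound at 10 μM.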

Cryptosporidium parvum [8] = experiment: Antiparasitic activity against Cryptosporidium parvum assessed as reduction in parasitic growth; assay type: functional, organism-based; outline: as §1

T1 sequence (Q12809 whole entry): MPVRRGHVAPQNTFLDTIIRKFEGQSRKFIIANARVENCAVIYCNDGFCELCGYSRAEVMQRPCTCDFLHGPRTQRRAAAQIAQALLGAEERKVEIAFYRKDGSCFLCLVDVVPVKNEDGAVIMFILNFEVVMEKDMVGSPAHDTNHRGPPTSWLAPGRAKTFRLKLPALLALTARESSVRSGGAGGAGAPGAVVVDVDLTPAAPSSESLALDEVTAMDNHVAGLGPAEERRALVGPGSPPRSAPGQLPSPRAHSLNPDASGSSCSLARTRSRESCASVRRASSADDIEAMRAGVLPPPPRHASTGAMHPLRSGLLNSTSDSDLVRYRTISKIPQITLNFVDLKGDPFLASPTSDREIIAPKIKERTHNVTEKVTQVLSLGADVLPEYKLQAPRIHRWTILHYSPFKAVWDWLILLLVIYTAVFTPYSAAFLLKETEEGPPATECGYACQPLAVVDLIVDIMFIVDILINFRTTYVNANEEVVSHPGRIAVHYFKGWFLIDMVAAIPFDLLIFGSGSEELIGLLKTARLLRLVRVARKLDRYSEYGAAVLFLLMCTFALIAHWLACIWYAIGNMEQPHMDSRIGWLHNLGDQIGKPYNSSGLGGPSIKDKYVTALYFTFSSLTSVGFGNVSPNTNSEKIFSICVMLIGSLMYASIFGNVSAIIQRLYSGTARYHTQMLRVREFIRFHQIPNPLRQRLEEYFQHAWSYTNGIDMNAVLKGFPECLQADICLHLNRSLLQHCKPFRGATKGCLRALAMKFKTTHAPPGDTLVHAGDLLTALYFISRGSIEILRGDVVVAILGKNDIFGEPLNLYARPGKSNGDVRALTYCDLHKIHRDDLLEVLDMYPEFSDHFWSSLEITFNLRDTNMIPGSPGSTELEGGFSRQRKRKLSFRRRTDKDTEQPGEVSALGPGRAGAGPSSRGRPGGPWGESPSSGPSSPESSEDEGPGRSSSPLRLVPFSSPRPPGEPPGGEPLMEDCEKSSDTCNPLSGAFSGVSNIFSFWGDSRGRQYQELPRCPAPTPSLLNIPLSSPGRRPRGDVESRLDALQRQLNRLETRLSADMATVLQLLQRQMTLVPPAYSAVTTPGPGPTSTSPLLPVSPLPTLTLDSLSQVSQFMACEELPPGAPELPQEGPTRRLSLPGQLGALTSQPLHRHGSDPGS

- pKa [1]: 5.9
- logP [2]: 3
Structure (SMILES): O=C(Cc1ccc(Cl)c(Cl)c1)N1CCN(c2ccc3nncn3n2)CC1
- CC50 (HCT-8): > 100 µM

- pKa [1]: 5.9
- logP [2]: 4
Structure (SMILES): O=C(Nc1ccc(Cl)c(Cl)c1)N1CCN(c2ccc3nncn3n2)CC1

Structure (SMILES): O=C(Cc1ccc(Cl)c(Cl)c1)N1CCN(c2ncccn2)CC1
- EC50 (Cryptosporidium parvum [3]): > 50 µM

Structure (SMILES): Cc1cc2nncn2nc1N1CCN(C(=O)Cc2ccc(Cl)c(Cl)c2)CC1
- EC50 (Cryptosporidium parvum [3]): 23 µM

- pKa [1]: 4.4
- logP [2]: 1.8
Structure (SMILES): O=C(Cc1ccc(Cl)c(Cl)c1)N1CCN(C2=Nn3cnnc3CC2)CC1
- inhibition (INH) [4]: 8.7%
- inhibition (INH) [5]: 34%
- EC50 (Cryptosporidium parvum [3]): 1.2 µM
- inhibition (INH) [6]: 61%
- Activity [7]: 15%

Structure (SMILES): Cc1nnc2ccc(N3CCN(C(=O)Nc4ccc(Cl)c(Cl)c4)CC3)nn12
- EC50 (Cryptosporidium parvum [3]): 26 µM

Structure (SMILES): O=C(Cc1ccc(Cl)c(Cl)c1)N1CCN(c2ccc3ncccc3n2)CC1
- EC50 (Cryptosporidium parvum [3]): 38 µM

Structure (SMILES): O=C(Cc1ccc(Cl)c(Cl)c1)N1CCN(c2ccc3cc[nH]c3n2)CC1
- EC50 (Cryptosporidium parvum [3]): 30 µM

Structure (SMILES): Cc1cc(N2CCN(C(=O)Nc3ccc(Cl)c(Cl)c3)CC2)nn2cnnc12
- EC50 (Cryptosporidium parvum [3]): 24 µM

Structure (SMILES): O=C(O)c1cn2nc(N3CCN(C(=O)Cc4ccc(Cl)c(Cl)c4)CC3)ccc2n1
- EC50 (Cryptosporidium parvum [3]): > 50 µM

Structure (SMILES): CCOC(=O)c1cn2nc(N3CCN(C(=O)Cc4ccc(Cl)c(Cl)c4)CC3)ccc2n1
- EC50 (Cryptosporidium parvum [3]): 58 µM

Structure (SMILES): O=C(Cc1ccc(Cl)c(Cl)c1)N1CCN(c2cc3ccncc3cn2)CC1
- EC50 (Cryptosporidium parvum [3]): 50 µM

Structure (SMILES): O=C(Nc1nc2cc(N3CCN(C(=O)Cc4ccc(Cl)c(Cl)c4)CC3)ccc2s1)c1ccccc1
- EC50 (Cryptosporidium parvum [3]): 93 µM

Structure (SMILES): Cc1cc2nncn2nc1N1CCN(C(=O)Nc2ccc(Cl)c(Cl)c2)CC1
- EC50 (Cryptosporidium parvum [3]): 25 µM

Structure (SMILES): O=C(Cc1ccc(Cl)c(Cl)c1)N1CCN(c2nccc(C(F)(F)F)n2)CC1
- EC50 (Cryptosporidium parvum [3]): > 50 µM

Structure (SMILES): O=C(Cc1ccc(Cl)c(Cl)c1)N1CCN(c2ncc([N+](=O)[O-])s2)CC1
- EC50 (Cryptosporidium parvum [3]): 20 µM

Structure (SMILES): O=C(Cc1ccc(Cl)c(Cl)c1)N1CCN(c2ccc3[nH]c(=O)sc3c2)CC1
- EC50 (Cryptosporidium parvum [3]): > 50 µM

Structure (SMILES): O=C(Cc1ccc(Cl)c(Cl)c1)N1CCN(c2ccc3nnc(Cl)n3n2)CC1
- EC50 (Cryptosporidium parvum [3]): 29 µM

Structure (SMILES): Cc1cc(N2CCN(C(=O)Cc3ccc(Cl)c(Cl)c3)CC2)nn2cnnc12
- EC50 (Cryptosporidium parvum [3]): 61 µM

Structure (SMILES): Nc1cn2nc(N3CCN(C(=O)Cc4ccc(Cl)c(Cl)c4)CC3)ccc2n1
- EC50 (Cryptosporidium parvum [3]): > 50 µM

Structure (SMILES): O=C(Cc1ccc(Cl)c(Cl)c1)N1CCN(c2ccc3nnc(C(F)(F)F)n3n2)CC1
- EC50 (Cryptosporidium parvum [3]): 29 µM

Structure (SMILES): O=C(Cc1ccc(Cl)c(Cl)c1)N1CCN(c2ccc3ccccc3n2)CC1
- EC50 (Cryptosporidium parvum [3]): 46 µM

Structure (SMILES): CC(C)(C)OC(=O)N1CCN(C(=O)Cc2ccc(Cl)c(Cl)c2)CC1
- EC50 (Cryptosporidium parvum [3]): > 50 µM

Structure (SMILES): O=C(Cc1ccc(Cl)c(Cl)c1)N1CCN(c2ccc3nnc(-c4ccccc4)n3n2)CC1
- EC50 (Cryptosporidium parvum [3]): 15 µM

Structure (SMILES): Cc1nc2nc(N3CCN(C(=O)Cc4ccc(Cl)c(Cl)c4)CC3)ccc2s1
- EC50 (Cryptosporidium parvum [3]): 18 µM

- logP [2]: 2.3
Structure (SMILES): O=C(Nc1ccc(Cl)c(Cl)c1)N1CCN(C2=Nn3cnnc3CC2)CC1
- EC50 (Cryptosporidium parvum [3]): 13 µM

Structure (SMILES): Cc1nccc(N2CCN(C(=O)Cc3ccc(Cl)c(Cl)c3)CC2)n1
- EC50 (Cryptosporidium parvum [3]): > 50 µM

Structure (SMILES): O=C(Nc1ccc(Cl)c(Cl)c1)N1CCN(c2ncc(C(F)(F)F)cn2)CC1
- EC50 (Cryptosporidium parvum [3]): > 25 µM

Structure (SMILES): Cc1nnc2ccc(N3CCN(C(=O)Cc4ccc(Cl)c(Cl)c4)CC3)nn12
- EC50 (Cryptosporidium parvum [3]): 30 µM

Structure (SMILES): O=C(Cc1ccc(Cl)c(Cl)c1)N1CCN(c2nc3ccccc3o2)CC1
- EC50 (Cryptosporidium parvum [3]): > 50 µM

Structure (SMILES): O=C(Cc1ccc(Cl)c(Cl)c1)N1CCNCC1
- EC50 (Cryptosporidium parvum [3]): > 50 µM

Structure (SMILES): O=C(Nc1ccc(Cl)c(Cl)c1)N1CCN(c2ccc3nnc(Cl)n3n2)CC1
- EC50 (Cryptosporidium parvum [3]): 12 µM

Structure (SMILES): O=C(Cc1ccc(Cl)c(Cl)c1)N1CCN(c2ccc3nnc(-c4ccncc4)n3n2)CC1
- EC50 (Cryptosporidium parvum [3]): > 50 µM

Structure (SMILES): O=C(Cc1ccc(Cl)c(Cl)c1)N1CCN(c2ccc3nnc(Cc4ccccc4)n3n2)CC1
- EC50 (Cryptosporidium parvum [3]): 16 µM

Structure (SMILES): CNc1nccc(N2CCN(C(=O)Nc3ccc(Cl)c(Cl)c3)CC2)n1
- EC50 (Cryptosporidium parvum [3]): > 25 µM

Structure (SMILES): O=C(Cc1ccc(Cl)c(Cl)c1)N1CCN(c2ccccn2)CC1
- EC50 (Cryptosporidium parvum [3]): > 50 µM

Structure (SMILES): O=C(Cc1ccc(Cl)c(Cl)c1)N1CCN(c2ccc3nccn3n2)CC1
- EC50 (Cryptosporidium parvum [3]): 63 µM

- pKa [1]: 5.9
Structure (SMILES): Nc1nc2nc(N3CCN(C(=O)Cc4ccc(Cl)c(Cl)c4)CC3)ccc2s1
- EC50 (Cryptosporidium parvum [3]): 3.2 µM
- Activity [7]: 34%

Structure (SMILES): O=C(Cc1ccc(Cl)c(Cl)c1)N1CCN(c2ccc3nnc(N4CCOCC4)n3n2)CC1
- EC50 (Cryptosporidium parvum [3]): 48 µM

Structure (SMILES): O=C(Cc1ccc(Cl)c(Cl)c1)N1CCN(c2ccc3[nH]ncc3n2)CC1
- EC50 (Cryptosporidium parvum [3]): 28 µM

Structure (SMILES): O=C(Cc1ccc(Cl)c(Cl)c1)N1CCN(c2ccc3nc[nH]c3c2)CC1
- EC50 (Cryptosporidium parvum [3]): 20 µM

Structure (SMILES): Cn1ncc2nc(N3CCN(C(=O)Cc4ccc(Cl)c(Cl)c4)CC3)ccc21
- EC50 (Cryptosporidium parvum [3]): > 50 µM

- pKa [1]: 6
Structure (SMILES): O=C(Cc1ccc(Cl)c(Cl)c1)N1CCN(c2ccc3nnc(-c4ccnc(C(F)(F)F)c4)n3n2)CC1
- EC50 (Cryptosporidium parvum [3]): 6.1 µM
- Activity [7]: 95%

Structure (SMILES): O=C(Nc1ccc(Cl)c(Cl)c1)N1CCN(c2cn3ccnc3cn2)CC1
- EC50 (Cryptosporidium parvum [3]): > 25 µM

Structure (SMILES): O=C(Nc1nc2nc(N3CCN(C(=O)Cc4ccc(Cl)c(Cl)c4)CC3)ccc2s1)c1ccncc1
- EC50 (Cryptosporidium parvum [3]): 7.3 µM

Structure (SMILES): COc1ccc(N2CCN(C(=O)Cc3ccc(Cl)c(Cl)c3)CC2)nn1
- EC50 (Cryptosporidium parvum [3]): 57 µM

Structure (SMILES): O=C(Cc1ccc(Cl)c(Cl)c1)N1CCN(c2ccc3nc(C(=O)N4CCOCC4)cn3n2)CC1
- EC50 (Cryptosporidium parvum [3]): > 50 µM

- pKa [1]: 6.2
Structure (SMILES): O=C(Cc1ccc(Cl)c(Cl)c1)N1CCN(c2ccc3nn(Cc4ccccc4)cc3n2)CC1
- EC50 (Cryptosporidium parvum [3]): 7.8 µM
- Activity [7]: 80%

Structure (SMILES): O=C(Cc1ccc(Cl)c(Cl)c1)N1CCN(c2ccn3nccc3n2)CC1
- EC50 (Cryptosporidium parvum [3]): 47 µM

Structure (SMILES): CCCCOC(=O)c1cn2nc(N3CCN(C(=O)Cc4ccc(Cl)c(Cl)c4)CC3)ccc2n1
- EC50 (Cryptosporidium parvum [3]): 23 µM

- pKa [1]: 3
Structure (SMILES): O=C(Cc1ccc(Cl)c(Cl)c1)N1CCN(c2ccccc2)CC1
- EC50 (Cryptosporidium parvum [3]): 42 µM
- Activity [7]: 2%

- pKa [1]: 6.4
Structure (SMILES): O=C(Nc1ccc(Cl)c(Cl)c1)N1CCN(c2ccc3nccn3n2)CC1
- EC50 (Cryptosporidium parvum [3]): 16 µM
- Activity [7]: 77%

Structure (SMILES): Nc1nnc2ccc(N3CCN(C(=O)Cc4ccc(Cl)c(Cl)c4)CC3)nn12
- EC50 (Cryptosporidium parvum [3]): 65 µM

Structure (SMILES): Cc1nc2cc(N3CCN(C(=O)Cc4ccc(Cl)c(Cl)c4)CC3)ccc2s1
- EC50 (Cryptosporidium parvum [3]): 14 µM

Structure (SMILES): Cc1cccc(N2CCN(C(=O)Cc3ccc(Cl)c(Cl)c3)CC2)n1
- EC50 (Cryptosporidium parvum [3]): 36 µM

Structure (SMILES): Nc1nc2cc(N3CCN(C(=O)Cc4ccc(Cl)c(Cl)c4)CC3)ccc2s1
- EC50 (Cryptosporidium parvum [3]): 16 µM

Structure (SMILES): CN(C)C(=O)c1cn2nc(N3CCN(C(=O)Cc4ccc(Cl)c(Cl)c4)CC3)ccc2n1
- EC50 (Cryptosporidium parvum [3]): 38 µM

Structure (SMILES): O=C(Cc1ccc(Cl)c(Cl)c1)N1CCN(c2nc3ccccc3s2)CC1
- EC50 (Cryptosporidium parvum [3]): 36 µM

Structure (SMILES): O=C(Cc1ccc(Cl)c(Cl)c1)N1CCN(c2ccc(C(F)(F)F)nn2)CC1
- EC50 (Cryptosporidium parvum [3]): 49 µM

- pKa [1]: 7.7
Structure (SMILES): O=C(Nc1nc2nc(N3CCN(C(=O)Cc4ccc(Cl)c(Cl)c4)CC3)ccc2s1)c1ccccc1
- EC50 (Cryptosporidium parvum [3]): 2.9 µM
- Activity [7]: 47%

Structure (SMILES): O=C(Cc1ccc(Cl)c(Cl)c1)N1CCN(c2ccc3cn[nH]c3c2)CC1
- EC50 (Cryptosporidium parvum [3]): 26 µM

Structure (SMILES): O=C(Cc1ccc(Cl)c(Cl)c1)N1CCN(c2ccc3c(cnn3Cc3ccccc3)n2)CC1
- EC50 (Cryptosporidium parvum [3]): 45 µM

Structure (SMILES): O=C(Cc1ccc(Cl)c(Cl)c1)N1CCN(c2ccc3nonc3c2)CC1
- EC50 (Cryptosporidium parvum [3]): 24 µM

Structure (SMILES): O=C(Nc1ccc(Cl)c(Cl)c1)N1CCN(c2nc3ccccc3[nH]2)CC1
- EC50 (Cryptosporidium parvum [3]): 17 µM

Structure (SMILES): O=C(Nc1ccc(Cl)c(Cl)c1)N1CCN(c2ccccc2)CC1
- EC50 (Cryptosporidium parvum [3]): 20 µM

Structure (SMILES): O=C(Nc1ccc(Cl)c(Cl)c1)N1CCN(c2ccc3nnc(C(F)(F)F)n3n2)CC1
- EC50 (Cryptosporidium parvum [3]): 11 µM

Structure (SMILES): O=C(Nc1ccc(Cl)cc1)N1CCN(c2ccc3nncn3n2)CC1
- EC50 (Cryptosporidium parvum [8]): 2.1 µM

Structure (SMILES): CC(=O)Oc1ccccc1C(=O)Nc1ncc([N+](=O)[O-])s1 [NITAZOXANIDE]
- EC50 (Cryptosporidium parvum [3]): 3.7 µM
